ABHD5 PLIN5 PPI – ABHD5-PLIN5 protein interaction inhibition. Split G. princeps luciferase complementation, luminescence, 4 h. inhibition, % at 4 µM. 360,000 compounds, 0.78% hits;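 active = inhibition above the mean inhibition across every tested compound plus 3 SD, cut at about 22% in these data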
PfGluPho inh – PfG6PD (Plasmodium falciparum) enzyme inhibition; PfGluPho enzyme, NADPH resazurin-diaphorase fluorescence; inhibition, % at 20 µM; 350,000 compounds, 0.78% hits; AID 504690;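 active = inhibition reaching at least a set limit at 20 µM in the primary screen, cut at about 59% in these data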
Exocytosis inh – lytic granule exocytosis inhibition. TALL-104 LAMP-1 surface exposure, flow cytometry; cells stimulated with thapsigargin and PMA. AID 651702. 360,000 compounds, 0.66% hits. inhibition, % at 10 µM;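 active = inhibition above about 55%, limit read from the data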
HKDC1 inhibitor – HKDC1 (human) hexokinase inhibition; Q2TB90; recombinant HKDC1, G6PDH/diaphorase resazurin coupled fluorescence; inhibition, % at 20 µM; 340,000 compounds, 0.16% hits; AID 493160;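 active = inhibition above about 35% when tested at 20 µM, limit read from the data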
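Test system: recombinant HKDC1 (HK5) hexokinase enzyme, produced in-house; Amount: enzyme 5 µg/mL final; Buffer or medium: Tris pH 8.0 buffer with MgCl2, Tween-20, BSA, BME; Reagent: glucose and ATP substrates; Doses: 20 µM test compound, 1% DMSO; Incubation: 90 min reaction incubation at room temperature, dark; Detection: resorufin fluorescence at 613 nm.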
ABHD5 PLIN5 conf – confirmation of human ABHD5-PLIN5 interaction inhibitors. 2,200 compounds, 67% hits. shares compounds with ABHD5 PLIN5 PPI. AID 651612. inhibition, % at 4 µM. biochemical ABHD5-PLIN5 interaction, luminescence; in the data active = inhibition above about 23%
HNF4 split-luc – active in HNF4 split-luciferase counter-screen for ABHD5-PLIN5 inhibitors | HNF4 dimerization, luminescence, biochemical | inhibition, % at 4 µM | 2,200 compounds, 77% hits | shares compounds with ABHD5 PLIN5 PPI;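 active = mean inhibition across replicate wells exceeding the computed hit threshold, cut at about 13% in these data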;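 also: light from luciferase halves that rejoin when HNF4 fusion proteins dimerize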
Target sequence (P41235 whole entry, looked up, the tested form may be a part): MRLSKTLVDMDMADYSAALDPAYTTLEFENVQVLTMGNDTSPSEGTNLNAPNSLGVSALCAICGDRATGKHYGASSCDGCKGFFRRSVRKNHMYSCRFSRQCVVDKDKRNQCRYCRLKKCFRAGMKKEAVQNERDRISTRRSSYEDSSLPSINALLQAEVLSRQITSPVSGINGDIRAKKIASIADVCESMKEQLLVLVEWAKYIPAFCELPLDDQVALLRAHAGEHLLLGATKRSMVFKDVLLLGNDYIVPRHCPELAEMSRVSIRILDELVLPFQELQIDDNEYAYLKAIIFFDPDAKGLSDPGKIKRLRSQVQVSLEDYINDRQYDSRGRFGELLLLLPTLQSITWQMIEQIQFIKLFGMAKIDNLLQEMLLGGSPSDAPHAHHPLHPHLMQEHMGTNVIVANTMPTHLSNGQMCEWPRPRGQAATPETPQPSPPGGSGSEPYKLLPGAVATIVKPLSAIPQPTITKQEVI
Large screens that a line does not name were inactive (follow-up assays come after a bar, where shown); ! = not confirmed by another sample. Shown are actives, neighbours in structure and some others; about 2.2% of the full set was active somewhere.

CCOc1cc(/C=C2\C(=O)N(Cc3ccc(C)cc3)C(C)=C2C(=O)OC)ccc1O	ABHD5 PLIN5 PPI 23 | ABHD5 PLIN5 conf 50 | HNF4 split-luc 39
CC(C)(C)OC(=O)NCCc1nnc(S(=O)(=O)Cc2ccc(Cl)cc2Cl)o1	ABHD5 PLIN5 PPI 26 | ABHD5 PLIN5 conf 39 | HNF4 split-luc 74
CCOc1ccc(NC2=CC(=O)C(=O)c3ccccc32)cc1	none
Cc1nc2sc(C(=O)Nc3ccccc3Cc3ccccc3)c(C)c2c(=O)[nH]1	none
O=[N+]([O-])c1ccc(S(=O)(=O)c2ccccc2)nc1	ABHD5 PLIN5 PPI 53.7 | ABHD5 PLIN5 conf 56.6 | HNF4 split-luc 108.7
O=c1c(C(c2ccc(O)cc2)c2c(O)nc3n(c2=O)CCCS3)c(O)nc2n1CCCS2	ABHD5 PLIN5 PPI 28.6 | ABHD5 PLIN5 conf 83.7 | HNF4 split-luc 71.4
O=C1CC2(CCCC2)Oc2ccccc21	none
COC(=O)CCCC1=CC2=CC(=O)C(C)(OC(=O)c3cccs3)C(=O)C2=CN1c1ccc(OC)cc1 (stereo not given)	none
C=C[C@]1(C)C[C@@H](OC(=O)CSCCN(CC)CC)[C@]2(C)C(C)CC[C@]3(CCC(=O)[C@H]32)[C@@H](C)[C@@H]1O (stereo not given in full)	ABHD5 PLIN5 PPI 23! | ABHD5 PLIN5 conf 33 | HNF4 split-luc inactive
CCOC(=O)C(=Cc1ccc(-n2cncn2)cc1)C(=O)OCC	ABHD5 PLIN5 PPI 43 | ABHD5 PLIN5 conf 81 | HNF4 split-luc 94
Cc1nn(C(C)C(=O)NCCCN2CCCCCC2)c(=O)c2c1sc1ccccc12 (stereo not given)	none
CC(=O)N1CCN(c2nc(-c3ccco3)c3c(c2C#N)CC(C)(C)SC3)CC1	ABHD5 PLIN5 PPI 34.9 | ABHD5 PLIN5 conf inactive | HNF4 split-luc 17.9
COCCNC(=O)c1cn(C)c2ccc(S(=O)(=O)N3CCCCC3)cc2c1=O	none
O=C(CCCN1C(=O)S/C(=C/C=C/c2ccccc2)C1=O)Nc1ccc(C(=O)O)cc1	ABHD5 PLIN5 PPI 28 | ABHD5 PLIN5 conf inactive | HNF4 split-luc inactive
C=C(C)c1cccc(C(C)(C)NC(=O)NC2CC(C)(C)NC(C)(C)C2)c1	none
CCCCCc1ccc(CC(=O)N2CCOCC2)cc1	none
CC1(C)Cc2c(sc3nc(SCC(=O)NCc4ccco4)n(-c4ccccc4)c(=O)c23)CS1	ABHD5 PLIN5 PPI 30 | ABHD5 PLIN5 conf inactive | HNF4 split-luc inactive
CC1(C)Cc2c(C#N)c(NC3CCCCC3)nc(-c3ccco3)c2CO1	ABHD5 PLIN5 PPI 34 (no result: PfGluPho inh, HKDC1 inhibitor) | ABHD5 PLIN5 conf 33 | HNF4 split-luc 41
O=C(C=Cc1ccccc1Cl)c1ccccc1	ABHD5 PLIN5 PPI 37 | ABHD5 PLIN5 conf 88 | HNF4 split-luc 71
CC(C)(C)c1cc(C(=O)CCN2CCOCC2)cc(C(C)(C)C)c1O	ABHD5 PLIN5 PPI 32.2 | ABHD5 PLIN5 conf inactive | HNF4 split-luc 32.0
NS(=O)(=O)c1cccc(NC(=O)COC(=O)Cc2n[nH]c(=O)c3ccccc23)c1	none
O=S(=O)(Nc1ccccc1N1CCOCC1)c1ccc(F)c(Cl)c1	none
CC(C)[C@H](NS(=O)(=O)c1ccccc1)C(=O)OCC(=O)N1N=C(c2ccc(Cl)cc2)CC1c1ccco1 (stereo not given in full)	ABHD5 PLIN5 PPI 24 | ABHD5 PLIN5 conf 48 | HNF4 split-luc 56
CCCn1c(CC)nc([N+](=O)[O-])c1S(=O)(=O)c1ccccc1	ABHD5 PLIN5 PPI 41.5 | ABHD5 PLIN5 conf 50.2 | HNF4 split-luc 54.1
Cc1ccc(S(=O)(=O)CCC(=O)c2cccc([N+](=O)[O-])c2)cc1	ABHD5 PLIN5 PPI 33.2 | ABHD5 PLIN5 conf 64.9 | HNF4 split-luc 98.0
NC(=O)C(C(=O)/C=C/c1ccc(Cl)cc1)=C1SCCS1	ABHD5 PLIN5 PPI 34 | ABHD5 PLIN5 conf 56 | HNF4 split-luc 34
CN(C)c1ccc2c3c(ccc(N(C)C)c13)C(=O)OC2	none
N#CC(C#N)=Cc1ccc(-c2ccc(S(=O)(=O)N=C(N)N)cc2)o1	ABHD5 PLIN5 PPI 28 | ABHD5 PLIN5 conf 41 | HNF4 split-luc 35
C[C@@H]1CN([C@H](C)CO)S(=O)(=O)c2ccc(Br)cc2O[C@H]1CN(C)S(C)(=O)=O	none (no result: HKDC1 inhibitor)
CC(/C=C/c1ccc(Cl)o1)=C\C(=O)O	none
CCOc1ccccc1C(=O)Nc1cc2c(cc1N1CCCC1)n(CC)c(=O)n2CC	none
COc1ccc(C(NC(=O)/C=C/c2ccco2)c2ccc(OC)cc2)cc1	ABHD5 PLIN5 PPI 24.9 | ABHD5 PLIN5 conf 66.1 | HNF4 split-luc 46.0
O=C(Nc1ccccc1Cl)c1ccc2c(=O)n3c(nc2c1)CCC3	none
CC(=C/C(=O)O)/C=C/c1ccco1	ABHD5 PLIN5 PPI 25.4 | ABHD5 PLIN5 conf inactive | HNF4 split-luc 17.1

Compound activity: PubChem BioAssay, several laboratories
